Experimental data from ChEMBL document CHEMBL2146449, “Design, synthesis, and biological evaluation of the analogues of glaziovianin A, a potent antitumor isoflavone” (Bioorg Med Chem, 2012).
The source made the active and inactive calls. The rule behind the calls is not given here.

What was measured:
HeLa S3 [1] = assay: Ratio of glaziovianin A IC50 to compound IC50 for human HeLaS3 cells; assay type: functional
[2] = Cytotoxicity against human HeLaS3 cells after 48 hrs by WST8 assay; assay type: functional, cell-based; settings: HeLa S3, 48 h
Method in brief: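 HeLa S3 seeded at 3 × 10^3 cells/well, left overnight, then given a range of compound concentrations for 48 h. WST-8 added for 2 h and absorbance read at 450 nm. Viability (% control) = (sample − blank)/(0 µM well − blank) × 100. Cells in DMEM + 10% FCS, 37 °C, 5% CO2.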

[3] = Cell cycle arrest in human HeLaS3 cells assessed as accumulation at G2/M phase at 1 uM after 24 hrs by flow cytometric analysis; assay type: functional, cell-based; settings: HeLa S3
Method in brief: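 HeLa S3 cells at 3 × 10^4 cells/mL exposed to compound for 24 h, harvested, fixed in 70% EtOH at -20 °C, stained with propidium iodide; DNA content read by flow cytometry. DMSO-treated cells as control. Cells kept in DMEM with 10% FCS at 37 °C, 5% CO2.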

HeLa S3 [4] = assay: Induction of mitotic arrest in human HeLaS3 cells assessed as abnormal multipolar spindles at 1 uM after 6 hrs by immunofluorescence staining; assay type: functional, cell-based
Method in brief: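 HeLa S3 at 3 × 10^4 cells/mL grown on coverslips, treated 6 h, fixed in -20 °C MeOH for 5 min. Anti-α-tubulin DM1A (1:250) in PBS with 0.5% BSA for 1 h at 37 °C, then Alexa488 anti-mouse IgG (1:2000) for 1 h. DAPI 0.1 µg/mL for chromosomes; spindles examined by fluorescence microscopy. DMSO control.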

Row | SMILES | Ratio IC50 (HeLa S3 [1]) | IC50 [2] [µM] | Activity [3] | Activity (HeLa S3 [4])
1 | COc1cc2occ(-c3cc(OC)c(OC)c(OC)c3OC)c(=O)c2cc1OC | 0.027 | 22 | – | –
2 | COc1cc2c(=O)c(-c3cc(OC)c4c(c3OC)OCO4)coc2cc1OCCCCCC(=O)NCCCCCCNC(=O)CCCC[C@@H]1SC[C@@H]2NC(=O)N[C@@H]21 | 0.039 | 15.2 | – | –
3 | COc1cc2c(=O)c(-c3cc(OC)c4c(c3OC)OCO4)coc2cc1OCC(O)CO (stereo not drawn) | – | > 100 | – | –
4 | COc1cc2occ(-c3cc(OC)c4c(c3OC)OCO4)c(=O)c2cc1OC [GLAZIOVIANIN A] | – | 0.59 | Active | Active
5 | COc1cc2c(=O)c(-c3cc(OC)c4c(c3OC)OCO4)coc2cc1OC1O[C@H](COC(C)=O)[C@@H](OC(C)=O)[C@H](OC(C)=O)[C@H]1OC(C)=O (mixture of isomers) | – | > 100 | – | –
6 | COc1cc2occ(-c3ccc4c(c3)OCO4)c(=O)c2cc1OC | 0.01 | – | – | –
7 | C=CCOc1cc2occ(-c3cc(OC)c4c(c3OC)OCO4)c(=O)c2cc1OC | 1.3 | 0.46 | Active | Active
8 | COc1cc2c(=O)c(-c3cc(OC)c4c(c3OC)OCO4)coc2cc1OC/C=C/CCC(=O)NCCCCCCNC(=O)CCCC1=C2C(C)=CC(C)=[N+]2[B-](F)(F)n2c(C)cc(C)c21 | 0.034 | 17.4 | – | –
9 | COc1cc2c(=O)c(-c3cc(OC)c4c(c3OC)OCO4)coc2cc1OC/C=C/CCC(=O)NCCCCCCNC(=O)CCCC[C@@H]1SC[C@@H]2NC(=O)N[C@@H]21 | 0.038 | 15.5 | – | –
10 | COc1cc2c(=O)c(-c3cc(OC)c4c(c3OC)OCO4)coc2cc1OC1CCCCO1 (stereo not drawn) | – | > 100 | – | –
11 | COc1cc2occ(-c3c(Br)c(OC)c4c(c3OC)OCO4)c(=O)c2cc1OC | 0.009 | 67.8 | – | –
12 | COc1cc2occ(-c3cc(OC)c4c(c3OC)OC(C)(C)O4)c(=O)c2cc1OC | – | > 100 | – | –
13 | COc1cc(-c2coc3cc(OC)c(OC)c(OC)c3c2=O)c(OC)c2c1OCO2 | – | > 100 | – | –
14 | C#CCOc1cc2occ(-c3cc(OC)c4c(c3OC)OCO4)c(=O)c2cc1OC | 3.5 | 0.17 | Active | Active
15 | COc1cc2c(=O)c(-c3cc(OC)c4c(c3OC)OCO4)coc2cc1OCc1ccccc1 | 3.1 | 0.19 | Active | Active
16 | COc1cc2c(=O)c(-c3cc(OC)c4c(c3OC)OCO4)coc2cc1OC1O[C@H](CO)[C@@H](O)[C@H](O)[C@H]1O (mixture of isomers) | – | > 100 | – | –
17 | COc1cc2c(=O)c(-c3cc(OC)c4c(c3OC)OCO4)coc2cc1O | – | > 100 | – | –
